ChEMBL document CHEMBL1799953, “Backbone cyclic peptide inhibitors of protein kinase B (PKB/Akt)” (J Med Chem, 2011)
Calls of active or inactive are those of the source. The rule behind the calls is not given here. *1 amine or outer side, *2 acyl side, *3 side chain or, on linkers, in order; H or OH if unused. Where a SMILES comes first, the peptide text is derived from it. Bridges are numbered along the chain shown (N, C = ends). [ ]: non-standard residue; d: D form. N(6-aminohexyl)Gly = O=C(CN(CCCCCCN[*:3])[*:1])[*:2]; NGly(3-aminopropyl) = O=C(CN(CCCN[*:3])[*:1])[*:2]; N(2-Aminoethyl)Gly = O=C(CN(CCN[*:3])[*:1])[*:2]; Adipoyl = O=C(CCCCC(=O)[*:2])[*:1]; Gly(N-(CH2)6NH2) = NCCCCCCNCC(=O)O; Gly(N-2-aminoethyl) = NCCNCC(=O)O; Cha = N[C@@H](CC1CCCCC1)C(=O)O; Gly(N(CH2)3NH2) = NCCCNCC(=O)O; hLeu = CC(C)CC[C@H](N)C(=O)O; Nle = CCCC[C@H](N)C(=O)O; Nva = CCC[C@H](N)C(=O)O; Dap = NC[C@H](N)C(=O)O; CO = O=C([*:1])[*:2]; Nlys = NCCCCNCC(=O)O

Target: RAC-alpha serine/threonine-protein kinase (Homo sapiens, UniProt P31749)
Experiment: Inhibition of Akt using RPRTSSF peptide and [gamma32]ATP at 5 uM by cell-free radioactive assay relative to control
In short: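 Cell-free 32P kinase assay: HisΔPHPKBEEEFlag (0.005 units, one-step Ni-NTA partial purification), 50 mM Hepes pH 7.4, 0.1 mM EGTA, 0.1% 2-mercaptoethanol, 10 mM magnesium acetate, 3 μM RPRTSSF substrate, 10 μM [γ32P]ATP (1 μCi/well). Inhibitor at 5 μM. Activity loss expressed as percent of uninhibited reaction.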

RAC-alpha serine/threonine-protein kinase, sequence (P31749 whole entry): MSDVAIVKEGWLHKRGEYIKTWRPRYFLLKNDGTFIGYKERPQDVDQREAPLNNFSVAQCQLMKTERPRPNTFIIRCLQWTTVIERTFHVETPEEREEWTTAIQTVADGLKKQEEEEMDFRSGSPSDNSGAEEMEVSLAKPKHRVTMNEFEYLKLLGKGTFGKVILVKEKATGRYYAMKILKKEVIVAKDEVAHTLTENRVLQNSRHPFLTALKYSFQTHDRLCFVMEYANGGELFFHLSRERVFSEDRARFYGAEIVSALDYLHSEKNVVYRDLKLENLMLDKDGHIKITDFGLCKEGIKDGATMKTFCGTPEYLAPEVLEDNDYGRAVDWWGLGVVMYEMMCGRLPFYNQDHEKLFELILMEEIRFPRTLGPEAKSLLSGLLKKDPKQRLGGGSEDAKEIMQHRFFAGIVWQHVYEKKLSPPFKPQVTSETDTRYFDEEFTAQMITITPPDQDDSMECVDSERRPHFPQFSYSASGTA

SMILES | inhibition
CCC[C@H](NC(=O)[C@H](CCCNC(=N)N)NC(=O)[C@@H](C)NC(=O)[C@@H](N)CCCNC(=N)N)C(=O)N[C@@H](Cc1ccc(O)cc1)C(=O)N[C@@H](CN)C(=O)N[C@@H](CCC(C)C)C(N)=O | inactive
CCC[C@H](NC(=O)[C@H](CCCNC(=N)N)NC(=O)[C@@H](CC(=O)O)NC(=O)[C@@H](N)CCCNC(=N)N)C(=O)N[C@@H](Cc1ccc(O)cc1)C(=O)N[C@@H](CN)C(=O)N[C@@H](CCC(C)C)C(N)=O | inactive
CCC[C@H](NC(=O)[C@H](CCCNC(=N)N)NC(=O)[C@@H](CCCCN)NC(=O)[C@@H](N)CCCNC(=N)N)C(=O)N[C@@H](Cc1ccc(O)cc1)C(=O)N[C@@H](CN)C(=O)N[C@@H](CCC(C)C)C(N)=O | 27%
CCC[C@H](NC(=O)[C@H](CCCNC(=N)N)NC(=O)[C@@H](CN)NC(=O)[C@@H](N)CCCNC(=N)N)C(=O)N[C@@H](Cc1ccc(O)cc1)C(=O)N[C@@H](CN)C(=O)N[C@@H](CCC(C)C)C(N)=O | 32%
CCC[C@H](NC(=O)[C@H](CCCNC(=N)N)NC(=O)[C@@H](Cc1ccc(O)cc1)NC(=O)[C@@H](N)CCCNC(=N)N)C(=O)N[C@@H](Cc1ccc(O)cc1)C(=O)N[C@@H](CN)C(=O)N[C@@H](CCC(C)C)C(N)=O | inactive
CCC[C@H](NC(=O)[C@H](CCCNC(=N)N)NC(=O)[C@@H](Cc1ccccc1)NC(=O)[C@@H](N)CCCNC(=N)N)C(=O)N[C@@H](Cc1ccc(O)cc1)C(=O)N[C@@H](CN)C(=O)N[C@@H](CCC(C)C)C(N)=O | inactive
CCC[C@H](NC(=O)[C@H](CCCNC(=N)N)NC(=O)[C@H](C)NC(=O)[C@@H](N)CCCNC(=N)N)C(=O)N[C@@H](Cc1ccc(O)cc1)C(=O)N[C@@H](CN)C(=O)N[C@@H](CCC(C)C)C(N)=O | 81%
CCC[C@H](NC(=O)[C@H](CCCNC(=N)N)NC(=O)[C@H](CC(=O)O)NC(=O)[C@@H](N)CCCNC(=N)N)C(=O)N[C@@H](Cc1ccc(O)cc1)C(=O)N[C@@H](CN)C(=O)N[C@@H](CCC(C)C)C(N)=O | 68%
CCC[C@H](NC(=O)[C@H](CCCNC(=N)N)NC(=O)[C@H](CCCCN)NC(=O)[C@@H](N)CCCNC(=N)N)C(=O)N[C@@H](Cc1ccc(O)cc1)C(=O)N[C@@H](CN)C(=O)N[C@@H](CCC(C)C)C(N)=O | 92%
CCC[C@H](NC(=O)[C@H](CCCNC(=N)N)NC(=O)[C@H](CN)NC(=O)[C@@H](N)CCCNC(=N)N)C(=O)N[C@@H](Cc1ccc(O)cc1)C(=O)N[C@@H](CN)C(=O)N[C@@H](CCC(C)C)C(N)=O | 94%
CCC[C@H](NC(=O)[C@H](CCCNC(=N)N)NC(=O)[C@H](Cc1ccc(O)cc1)NC(=O)[C@@H](N)CCCNC(=N)N)C(=O)N[C@@H](Cc1ccc(O)cc1)C(=O)N[C@@H](CN)C(=O)N[C@@H](CCC(C)C)C(N)=O | 74%
CCC[C@H](NC(=O)[C@H](CCCNC(=N)N)NC(=O)[C@H](Cc1ccccc1)NC(=O)[C@@H](N)CCCNC(=N)N)C(=O)N[C@@H](Cc1ccc(O)cc1)C(=O)N[C@@H](CN)C(=O)N[C@@H](CCC(C)C)C(N)=O | 60%
CCC[C@H](NC(=O)[C@H](CCCNC(=N)N)NC(=O)[C@H]1CCCN1C(=O)[C@@H](N)CCCNC(=N)N)C(=O)N[C@@H](Cc1ccc(O)cc1)C(=O)N[C@@H](CN)C(=O)N[C@@H](CCC(C)C)C(N)=O | inactive
CCC[C@H](NC(=O)[C@H](CCCNC(=N)N)NC(=O)[C@H](CC1CCCCC1)NC(=O)[C@@H](N)CCCNC(=N)N)C(=O)N[C@@H](Cc1ccc(O)cc1)C(=O)N[C@@H](CN)C(=O)N[C@@H](CCC(C)C)C(N)=O (H-R[Cha]R[Nva]Y[Dap][hLeu]-NH2) | 85%
CCC[C@@H]1NC(=O)[C@H](CCCNC(=N)N)NC(=O)CN(C(=O)[C@@H](N)CCCNC(=N)N)CCNC(=O)NCCN(CC(N)=O)C(=O)[C@H](CCC(C)C)NC(=O)[C@H](CN)NC(=O)[C@H](Cc2ccc(O)cc2)NC1=O (H-R[N(2-Aminoethyl)Gly]R[Nva]Y[Dap][hLeu][N(2-Aminoethyl)Gly]-NH2; linker 2-8 via CO) | 30%
CCC[C@@H]1NC(=O)[C@H](CCCNC(=N)N)NC(=O)CN(C(=O)[C@@H](N)CCCNC(=N)N)CCNC(=O)NCCCCN(CC(N)=O)C(=O)[C@H](CCC(C)C)NC(=O)[C@H](CN)NC(=O)[C@H](Cc2ccc(O)cc2)NC1=O (H-R[N(2-Aminoethyl)Gly]R[Nva]Y[Dap][hLeu][Nlys]-NH2; linker 2-8 via CO) | 98%

SMILES | inhibition
CCC[C@@H]1NC(=O)[C@H](CCCNC(=N)N)NC(=O)CN(C(=O)[C@@H](N)CCCNC(=N)N)CCCCCCNC(=O)NCCN(CC(N)=O)C(=O)[C@H](CCC(C)C)NC(=O)[C@H](CN)NC(=O)[C@H](Cc2ccc(O)cc2)NC1=O (H-R[N(6-aminohexyl)Gly]R[Nva]Y[Dap][hLeu][N(2-Aminoethyl)Gly]-NH2; linker 2-8 via CO) | 68%
CCC[C@@H]1NC(=O)[C@H](CCCNC(=N)N)NC(=O)CN(C(=O)[C@@H](N)CCCNC(=N)N)CCCCCCNC(=O)NCCCCCCN(CC(N)=O)C(=O)[C@H](CCC(C)C)NC(=O)[C@H](CN)NC(=O)[C@H](Cc2ccc(O)cc2)NC1=O (H-R[N(6-aminohexyl)Gly]R[Nva]Y[Dap][hLeu][N(6-aminohexyl)Gly]-NH2; linker 2-8 via CO) | 39%
CCC[C@@H]1NC(=O)[C@H](CCCNC(=N)N)NC(=O)CN(C(=O)[C@@H](N)CCCNC(=N)N)CCCCCCNC(=O)NCCCCN(CC(N)=O)C(=O)[C@H](CCC(C)C)NC(=O)[C@H](CN)NC(=O)[C@H](Cc2ccc(O)cc2)NC1=O (H-R[N(6-aminohexyl)Gly]R[Nva]Y[Dap][hLeu][Nlys]-NH2; linker 2-8 via CO) | 100%
CCC[C@@H]1NC(=O)[C@H](CCCNC(=N)N)NC(=O)CN(C(=O)[C@@H](N)CCCNC(=N)N)CCCNC(=O)NCCN(CC(N)=O)C(=O)[C@H](CCC(C)C)NC(=O)[C@H](CN)NC(=O)[C@H](Cc2ccc(O)cc2)NC1=O (H-R[NGly(3-aminopropyl)]R[Nva]Y[Dap][hLeu][N(2-Aminoethyl)Gly]-NH2; linker 2-8 via CO) | 54%
CCC[C@@H]1NC(=O)[C@H](CCCNC(=N)N)NC(=O)CN(C(=O)[C@@H](N)CCCNC(=N)N)CCCNC(=O)NCCCN(CC(N)=O)C(=O)[C@H](CCC(C)C)NC(=O)[C@H](CN)NC(=O)[C@H](Cc2ccc(O)cc2)NC1=O (H-R[NGly(3-aminopropyl)]R[Nva]Y[Dap][hLeu][NGly(3-aminopropyl)]-NH2; linker 2-8 via CO) | 98%
CCC[C@@H]1NC(=O)[C@H](CCCNC(=N)N)NC(=O)CN(C(=O)[C@@H](N)CCCNC(=N)N)CCCNC(=O)NCCCCN(CC(N)=O)C(=O)[C@H](CCC(C)C)NC(=O)[C@H](CN)NC(=O)[C@H](Cc2ccc(O)cc2)NC1=O (H-R[NGly(3-aminopropyl)]R[Nva]Y[Dap][hLeu][Nlys]-NH2; linker 2-8 via CO) | 92%
CCCC[C@H](NC(=O)[C@@H](N)CCCNC(=N)N)C(=O)N[C@@H](CCCNC(=N)N)C(=O)N[C@@H](CCC)C(=O)N[C@@H](Cc1ccc(O)cc1)C(=O)N[C@@H](CN)C(=O)N[C@@H](CCC(C)C)C(N)=O (H-R[Nle]R[Nva]Y[Dap][hLeu]-NH2) | 82%
CCC[C@@H]1NC(=O)[C@H](CCCNC(=N)N)NC(=O)CN(C(=O)[C@@H](N)CCCNC(=N)N)CCCCNC(=O)NCCN(CC(N)=O)C(=O)[C@H](CCC(C)C)NC(=O)[C@H](CN)NC(=O)[C@H](Cc2ccc(O)cc2)NC1=O (H-R[Nlys]R[Nva]Y[Dap][hLeu][N(2-Aminoethyl)Gly]-NH2; linker 2-8 via CO) | 84%
CCC[C@@H]1NC(=O)[C@H](CCCNC(=N)N)NC(=O)CN(C(=O)[C@@H](N)CCCNC(=N)N)CCCCNC(=O)NCCCCCCN(CC(N)=O)C(=O)[C@H](CCC(C)C)NC(=O)[C@H](CN)NC(=O)[C@H](Cc2ccc(O)cc2)NC1=O (H-R[Nlys]R[Nva]Y[Dap][hLeu][N(6-aminohexyl)Gly]-NH2; linker 2-8 via CO) | 94%
CCC[C@@H]1NC(=O)[C@H](CCCNC(=N)N)NC(=O)CN(C(=O)[C@@H](N)CCCNC(=N)N)CCCCNC(=O)NCCCN(CC(N)=O)C(=O)[C@H](CCC(C)C)NC(=O)[C@H](CN)NC(=O)[C@H](Cc2ccc(O)cc2)NC1=O (H-R[Nlys]R[Nva]Y[Dap][hLeu][NGly(3-aminopropyl)]-NH2; linker 2-8 via CO) | 54%
CCC[C@H](NC(=O)[C@H](CCCNC(=N)N)NC(=O)[C@H](CCC)NC(=O)[C@@H](N)CCCNC(=N)N)C(=O)N[C@@H](Cc1ccc(O)cc1)C(=O)N[C@@H](CN)C(=O)N[C@@H](CCC(C)C)C(N)=O (H-R[Nva]R[Nva]Y[Dap][hLeu]-NH2) | 80%
CCC[C@H](NC(=O)[C@H](CCCNC(=N)N)NC(=O)CNCCCN)C(=O)N[C@@H](Cc1ccc(O)cc1)C(=O)N[C@@H](CN)C(=O)N[C@@H](CCC(C)C)C(=O)N(CCN)CC(N)=O (H-[Gly(N(CH2)3NH2)]R[Nva]Y[Dap][hLeu][Gly(N-2-aminoethyl)]-NH2) | 63%
CCC[C@H](NC(=O)[C@H](CCCNC(=N)N)NC(=O)CNCCN)C(=O)N[C@@H](Cc1ccc(O)cc1)C(=O)N[C@@H](CN)C(=O)N[C@@H](CCC(C)C)C(=O)N(CCN)CC(N)=O (H-[Gly(N-2-aminoethyl)]R[Nva]Y[Dap][hLeu][Gly(N-2-aminoethyl)]-NH2) | 67%
CCC[C@H](NC(=O)[C@H](CCCNC(=N)N)NC(=O)CNCCCCCCN)C(=O)N[C@@H](Cc1ccc(O)cc1)C(=O)N[C@@H](CN)C(=O)N[C@@H](CCC(C)C)C(=O)N(CCN)CC(N)=O (H-[Gly(N-(CH2)6NH2)]R[Nva]Y[Dap][hLeu][Gly(N-2-aminoethyl)]-NH2) | 64%
CCC[C@H](NC(=O)[C@H](CCCNC(=N)N)NC(=O)CNCCCCN)C(=O)N[C@@H](Cc1ccc(O)cc1)C(=O)N[C@@H](CN)C(=O)N[C@@H](CCC(C)C)C(=O)N(CCN)CC(N)=O (H-[Nlys]R[Nva]Y[Dap][hLeu][Gly(N-2-aminoethyl)]-NH2) | 66%
CCC[C@@H]1NC(=O)[C@H](CCCNC(=N)N)NC(=O)[C@@H]2CCCN2C(=O)[C@H](CCCNC(=N)N)NC(=O)CCCCC(=O)NCCCCCCN(CC(N)=O)C(=O)[C@H](CCC(C)C)NC(=O)[C@H](CN)NC(=O)[C@H](Cc2ccc(O)cc2)NC1=O (RPR[Nva]Y[Dap][hLeu][N(6-aminohexyl)Gly]-NH2; linker N-8 via Adipoyl) | 30%
